Laboratory results as given in ChEMBL document CHEMBL1125361, “Effect of modification of the basic residues of dynorphin A-(1-13) amide on kappa opioid receptor selectivity and opioid activity” (J Med Chem, 1992).
pKi: −log10 of the molar value.

How the values were obtained:
Mu-type opioid receptor = Mu-type opioid receptor (Rattus norvegicus, UniProt P33535); test: Inhibition of [3H]DAMGO to opioid receptor mu of rat fore brain membranes was determined; type: cell membranes, Membrane
How it was run: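 Rat forebrain membranes with [3H]DAMGO at 4 °C in presence of peptidase inhibitors. Nonspecific binding defined by 10 μM levorphanol. Ki derived via Cheng-Prusoff, KD 0.314 nM.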

[1] = biological target: Delta-type opioid receptor (Rattus norvegicus, UniProt P33533); test: Inhibition of [3H]DPDPE to opioid receptor delta of rat fore brain membranes was determined; type: cell membranes, Membrane
How it was run: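 [3H]DPDPE displacement from rat forebrain membranes at 4 °C, peptidase inhibitors included. Nonspecific binding taken with 10 μM unlabeled DPDPE. Cheng-Prusoff Ki using KD 7.63 nM.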

Cavia porcellus = species on record: Cavia porcellus; test: Potency was evaluated in guinea pig ileum relative to Dynorphin A.; type: functional
How it was run: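 Isolated guinea pig ileum; agonist dose–response curves were determined. In the experiments using norbinaltorphimine, the antagonist was added to the tissue bath 10 min before the agonist dose–response curve was run.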

[2] = biological target: Opioid receptor (mu and kappa) (Cavia porcellus, UniProt P41144+P97266); test: Opioid receptor activity in guinea pig ileum; type: functional, tissue-based
How it was run: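 Isolated guinea pig ileum in tissue bath, agonist dose-response curves. When norbinaltorphimine was used, the antagonist was added 10 min before the agonist dose-response determination.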

[3] = biological target: Kappa-type opioid receptor (Cavia porcellus, UniProt P41144); test: Inhibition of [3H]- bremazocine to opioid receptor kappa of guinea pig […] membranes was determined
How it was run: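 Guinea pig cerebellar membranes labelled with [3H]bremazocine at 4 °C with bestatin and 100 nM DAMGO present. Nonspecific binding defined with 1 μM Dyn A-(1-13)NH2. Ki from Cheng-Prusoff using KD 0.0549 nM for [3H]bremazocine.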

Chain of Mu-type opioid receptor (P33535 whole entry): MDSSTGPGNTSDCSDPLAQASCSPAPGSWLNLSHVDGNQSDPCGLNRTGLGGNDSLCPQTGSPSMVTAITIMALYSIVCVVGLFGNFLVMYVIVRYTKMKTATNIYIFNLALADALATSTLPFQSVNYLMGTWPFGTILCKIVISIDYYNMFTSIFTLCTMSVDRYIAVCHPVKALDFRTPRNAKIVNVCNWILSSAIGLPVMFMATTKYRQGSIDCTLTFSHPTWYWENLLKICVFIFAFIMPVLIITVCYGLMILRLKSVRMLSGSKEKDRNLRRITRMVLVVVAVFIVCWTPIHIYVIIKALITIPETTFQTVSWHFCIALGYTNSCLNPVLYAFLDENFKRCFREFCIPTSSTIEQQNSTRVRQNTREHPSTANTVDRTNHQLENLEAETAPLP
Chain of Kappa-type opioid receptor (P41144 whole entry): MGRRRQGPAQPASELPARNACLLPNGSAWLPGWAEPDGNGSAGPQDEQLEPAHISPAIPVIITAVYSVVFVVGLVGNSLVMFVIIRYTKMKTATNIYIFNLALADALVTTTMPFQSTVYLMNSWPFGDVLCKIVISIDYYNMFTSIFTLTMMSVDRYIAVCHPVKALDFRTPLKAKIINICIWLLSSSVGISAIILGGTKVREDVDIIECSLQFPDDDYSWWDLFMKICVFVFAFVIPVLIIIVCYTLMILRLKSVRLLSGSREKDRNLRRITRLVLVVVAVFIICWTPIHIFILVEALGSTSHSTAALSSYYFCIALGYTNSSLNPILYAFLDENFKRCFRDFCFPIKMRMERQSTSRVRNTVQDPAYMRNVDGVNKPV
Chain of Delta-type opioid receptor (P33533 whole entry): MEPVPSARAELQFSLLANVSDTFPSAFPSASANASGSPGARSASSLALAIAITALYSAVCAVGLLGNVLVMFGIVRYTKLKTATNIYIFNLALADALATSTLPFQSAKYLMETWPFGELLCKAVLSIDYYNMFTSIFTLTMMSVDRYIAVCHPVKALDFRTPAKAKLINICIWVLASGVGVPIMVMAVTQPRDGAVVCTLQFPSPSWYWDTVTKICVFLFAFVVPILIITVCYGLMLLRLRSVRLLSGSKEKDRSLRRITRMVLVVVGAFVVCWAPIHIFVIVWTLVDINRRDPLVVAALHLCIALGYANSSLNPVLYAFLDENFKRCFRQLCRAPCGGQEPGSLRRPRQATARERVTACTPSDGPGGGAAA

Compound	pKi (Mu-type opioid receptor)	pKi [1]	Relative potency (Cavia porcellus) [%]	IC50 [2] [nM]	pKi [3]
CC[C@H](C)[C@H](NC(=O)[C@H](CCCN=C(N)N)NC(=O)[C@H](CCCN=C(N)N)NC(=O)[C@H](CC(C)C)NC(=O)[C@H](Cc1ccccc1)NC(=O)CNC(=O)CNC(=O)[C@@H](N)Cc1ccc(O)cc1)C(=O)N[C@@H](CCCN=C(N)N)C(=O)N1CCC[C@H]1C(=O)N[C@@H](CCCCN)C(=O)N[C@@H](CC(C)C)C(=O)N[C@@H](CCCCNC(C)=O)C(N)=O	10.21	8.34	126	0.19	9.82
CC[C@H](C)[C@H](NC(=O)[C@H](CCCN=C(N)N)NC(=O)[C@H](CCCN=C(N)N)NC(=O)[C@H](CC(C)C)NC(=O)[C@H](Cc1ccccc1)NC(=O)CNC(=O)CNC(=O)[C@@H](N)Cc1ccc(O)cc1)C(=O)N[C@@H](CCCN=C(N)N)C(=O)N1CCC[C@H]1C(=O)N[C@@H](CCCCN)C(=O)N[C@@H](CC(C)C)C(=O)N[C@@H](CCCCN)C(N)=O	9.40	8.72	100	0.24	10.64
CC[C@H](C)[C@H](NC(=O)[C@H](CCCN=C(N)N)NC(=O)[C@H](CCCN=C(N)N)NC(=O)[C@H](CC(C)C)NC(=O)[C@H](Cc1ccccc1)NC(=O)CNC(=O)CNC(=O)[C@@H](N)Cc1ccc(O)cc1)C(=O)N[C@@H](CCCN=C(N)N)C(=O)N1CCC[C@H]1C(=O)N[C@@H](CCCCNC(C)=O)C(=O)N[C@@H](CC(C)C)C(=O)N[C@@H](CCCCN)C(N)=O	10.52	9.35	148	0.16	10.28
CC[C@H](C)[C@H](NC(=O)[C@H](CCCN=C(N)N)NC(=O)[C@H](CCCN=C(N)N)NC(=O)[C@H](CC(C)C)NC(=O)[C@H](Cc1ccccc1)NC(=O)CNC(=O)CNC(=O)[C@@H](N)Cc1ccc(O)cc1)C(=O)N[C@@H](CCCCNC(C)=O)C(=O)N1CCC[C@H]1C(=O)N[C@@H](CCCCN)C(=O)N[C@@H](CC(C)C)C(=O)N[C@@H](CCCCN)C(N)=O	10.37	8.89	91	0.26	11.38
H-YGGFLK(Ac)RIRPKLK-NH2	10.74	9.38	37	0.64	10.62
H-YGGFLKRIRPKLK-NH2 [listing 1 of 2 here]			94	0.25	
H-YGGFLKRIRPKLK-NH2 [listing 2 of 2 here]	10.12	8.23			10.70
H-YGGFLRK(Ac)IRPKLK-NH2	9.74	8.96	69	0.34	9.85
H-YGGFLRKIRPKLK-NH2 [listing 1 of 2 here]			122	0.19	
H-YGGFLRKIRPKLK-NH2 [listing 2 of 2 here]	10.26	8.80			10.68
H-YGGFLRRIKPKLK-NH2 [listing 1 of 2 here]			89	0.27	
H-YGGFLRRIKPKLK-NH2 [listing 2 of 2 here]	10.34	8.72			11.17
